Assay outcomes (PubChem)
Arbovirus inh: antivirals against arbovirus infection, primary screen, cell-based, full library, 10K replicate subset; inhibition, % at 10 µM; arbovirus infection cell-based antiviral screen; AID 1251, 2008; actives 0.37% (n = 200,000); in the data active = inhibition above about 30%
Wee1 degr inh: Wee1 degradation inhibitors, primary screen, cell-based, HeLa, Wee1K328M-luciferase, luminescence. Wee1-like protein kinase (Homo sapiens), P30291. HeLa Luc-Wee1K328M stability; 100% = proteasome inhibitor MG132 effect. reporter increase, % at 5 µM. actives 1.2% (n = 220,000);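 active = activation above the mean of all tested compounds plus 3 SD, set per screening run, cut at about 8.8% in these data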;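 also: cells exposed to compound for 20 h before luminescence read; 0% = DMSO alone and 100% = MG132 at 30 µM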
PKD1 inh: inhibitors of human PKD1 kinase, biochemical, fluorescence polarization. Serine/threonine-protein kinase D1 (Homo sapiens), Q15139. actives 0.056% (n = 200,000). PKD1 kinase fluorescence polarization assay. inhibition, % (no concentration beside the values)
Target sequence (Q15139 whole entry, looked up): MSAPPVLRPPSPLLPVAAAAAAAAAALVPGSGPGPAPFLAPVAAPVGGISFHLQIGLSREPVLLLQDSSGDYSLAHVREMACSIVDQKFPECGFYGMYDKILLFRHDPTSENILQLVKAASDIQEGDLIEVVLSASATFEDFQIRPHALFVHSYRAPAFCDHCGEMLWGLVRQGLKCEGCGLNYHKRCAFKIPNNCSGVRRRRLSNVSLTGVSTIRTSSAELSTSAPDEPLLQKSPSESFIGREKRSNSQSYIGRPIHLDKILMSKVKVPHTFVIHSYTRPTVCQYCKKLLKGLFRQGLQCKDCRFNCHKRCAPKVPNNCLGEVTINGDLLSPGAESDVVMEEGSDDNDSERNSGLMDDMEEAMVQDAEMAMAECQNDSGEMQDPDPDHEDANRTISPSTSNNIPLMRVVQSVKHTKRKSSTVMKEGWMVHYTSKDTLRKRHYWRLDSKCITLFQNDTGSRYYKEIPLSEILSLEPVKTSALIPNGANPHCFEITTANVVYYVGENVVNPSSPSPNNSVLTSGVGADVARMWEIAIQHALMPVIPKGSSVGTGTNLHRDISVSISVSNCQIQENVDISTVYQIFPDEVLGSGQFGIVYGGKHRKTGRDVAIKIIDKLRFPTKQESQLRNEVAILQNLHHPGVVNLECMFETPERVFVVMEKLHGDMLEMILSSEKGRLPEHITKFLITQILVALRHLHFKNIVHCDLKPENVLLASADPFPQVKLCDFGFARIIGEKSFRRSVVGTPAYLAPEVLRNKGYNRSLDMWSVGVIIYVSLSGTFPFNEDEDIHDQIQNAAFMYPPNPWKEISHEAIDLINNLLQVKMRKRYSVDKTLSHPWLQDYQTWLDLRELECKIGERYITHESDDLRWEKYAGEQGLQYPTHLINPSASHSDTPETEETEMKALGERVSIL
CHOP inhibitor: inhibitors of CHOP promoter induction, primary screen, cell-based, unfolded protein response, luciferase reporter | CHO-K1 CHOP-promoter luciferase, tunicamycin-induced, 15-18 h | inhibition, % at 10 µM | actives 3.8% (n = 220,000);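 active = compounds that reduced the stress-induced luciferase reporter signal by more than about 70% of percent inhibition, limit read from the data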;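 also: 0% = tunicamycin plus vehicle and 100% = wells without tunicamycin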
Rad51 HR inh: human RAD51 strand exchange inhibitors, primary screen, biochemical, fluorescence; DNA repair protein RAD51 homolog 1 (Homo sapiens), Q06609; hRad51 DNA strand exchange, fluorescence dequenching; inhibition, % at 10 µM; actives 0.085% (n = 200,000); AID 1385, 2008;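 active = inhibition above 40% at the single screening dose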;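 also: 0% = DMSO control wells and 100% = blanks with heterologous ssDNA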
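Assay system: Human Rad51 nucleoprotein filaments preassembled on unlabelled ssDNA | Reagent: Donor/quencher-labelled 47-bp dsDNA substrate | Doses: One concentration, 10 µM final | Times: 37 °C 15-min filament assembly, 30-min compound preincubation, 15-min exchange | Technique: Fluorescein emission 520 nm, excitation 485 nm | Benchmarks: Plate control and blank wells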
L major viab: Leishmania major promastigote growth inhibition, primary screen | AID 1063, 2008 | actives 9% (n = 200,000) | inhibition, % at 10 µM | Leishmania major promastigotes, resazurin fluorescence viability;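 also: promastigotes grown with compound for 44 hours at 28 °C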
* marks the source's active call; other numbers are inactive results; x = not tested or not shown. Only some compounds are listed: those with a hit (about 12% of all), similar ones and a draw of the others. Rule as the data show it, unless noted: active = inhibition above about 50%; inactive = the rest.

SMILES	Arbovirus inh	Wee1 degr inh	PKD1 inh	CHOP inhibitor	Rad51 HR inh	L major viab
CCOc1ccc(N(CC(=O)N2CCC(Cc3ccccc3)CC2)S(C)(=O)=O)cc1	9	-2	-8	18	9	-3
Cc1ccc(NC(=O)C2(c3cccs3)CCOCC2)cc1C	-4	3	3	-13	x	-1
CN(Cc1ccccc1)CC(O)COc1ccc(CNCc2nccn2C)cc1 (configuration not stated)	-11	-1	-4	-18	3	20
Cc1ccc(C)c(C(=O)NC2CC(C)(C)NC(C)(C)C2)c1	-6	-3	-5	-4	1	-4
CC(C)OC(=O)c1ccc(NC(=O)c2ccccc2)cc1	-5	-1	-4	8	x	39
CNC(=S)NNS(=O)(=O)c1ccc(OC)cc1OC	7	-2	-5	7	x	-4
COc1ccc(CCC(=O)N2CCN(C3CCCCC3)CC2)cc1	3	3	-10	-11	5	56*
CCN(CC)S(=O)(=O)c1cccc(C(=O)N/N=C2\CCCC(=O)C2)c1	x	0	x	-13	-2	x
COc1ccc(Cn2c(C)c(C)c(C#N)c2NC(=O)Nc2cccc(C)c2)cc1	52*	0	-9	47	-6	17
c1ccc(-n2ncc3c(NCCN4CCCCC4)ncnc32)cc1	-22	1	-11	5	-3	98*
COc1ccc(-c2cc(C(F)(F)F)nc(SCC(=O)NCc3cccs3)n2)cc1	-5	-3	3	70*	-5	-11
COC(=O)c1c(C)[nH]c(C)c1-c1cccc([N+](=O)[O-])c1	-1	-1	3	19	17	21
CCCn1nc(C(=O)Nc2nc3ccccc3[nH]2)c2ccccc2c1=O	-18	-2	-6	-32	-18	93*
N#Cc1c(SCc2cccc(Cl)c2)sc(C(=O)c2ccccc2)c1N	48*	-1	-1	50	-1	6
Cc1c(Br)ccc(NC(=O)c2ccccc2[N+](=O)[O-])c1C	-3	4	-9	9	-14	-7
CCN(CCCNC(=O)COc1cc(=O)n(CC)c2ccccc12)c1ccccc1	-2	0	-13	35	x	53*
COCCn1c(N)c(N(Cc2ccccc2)C(=O)Cc2c(Cl)cccc2Cl)c(=O)[nH]c1=O	6	-3	-3	3	2	5
CC1(C)OC(=O)C(=CNC(=O)c2c(F)cccc2F)C(=O)O1	-1	-2	5	73*	11	-6
CC1(C)N=C(SCC(=O)Nc2ccc(Cl)cc2Cl)C(c2ccccc2)=N1	8	3	-1	76*	4	7
CC(C)CN1CCN(Cc2nc(C(C)C)cs2)CC1CCO (configuration not stated)	-4	3	-9	11	x	7
NC(CO)(CO)COCc1ccccc1	12	1	0	-6	6	-9
COc1ccc(Cn2c(-c3ccco3)nc3oc4cc(OC)ccc4c(=O)c3c2=O)cc1	-11	4	-11	92*	-6	25
CC(C)C(c1nnnn1C1CCCC1)N1CCc2ccccc21 (configuration not stated)	0	0	-2	24	-6	31
CN1C2=C(C#N)C(c3ccccc3)(C(F)(F)F)NC(=O)N2c2ccccc21 (configuration not stated)	-9	-2	3	10	0	1
O=C(CCC(=O)N1CCN(S(=O)(=O)c2ccc3ccccc3c2)CC1)Nc1cc(Cl)cc(Cl)c1	1	-2	-3	67	-1	63*
SMILES	Arbovirus inh	Wee1 degr inh	PKD1 inh	CHOP inhibitor	Rad51 HR inh	L major viab
CCCCOC1(c2ccccc2)OC(=O)c2ccccc21 (configuration not stated)	-2	-1	9	81*	x	-5
S=C(Nc1ccc(Cl)cc1)c1nc2ccccc2s1	3	-2	-8	-34	11	-7
N#CCC(=O)N/N=C/c1cc([N+](=O)[O-])ccc1N1CCCC1	-7	1	-9	-2	-17	16
C=C(C)COc1ccc(-c2nc(N)nc(C)c2-c2ccc(OC)cc2)c(O)c1	1	-2	-9	92*	x	-1
COc1ccc(NC(=O)Nc2c(SC)nsc2SC)cc1	13	-2	-7	4	-11	-7
CN(C)c1ccc(/C=C/c2ccc3ccccc3[n+]2C)cc1	-23	-4	-3	70*	12	100*
CSC1=N/C(=C\c2c(F)cccc2Cl)C(=O)S1	-3	-4	-8	74*	x	28
COc1cccc2cc(C(=O)N3CCN(c4ccccc4F)CC3)c(=O)oc12	7	2	3	4	-4	-5
CCOc1ccc(S(=O)(=O)N(C)c2ccc(OCC(=O)NCc3ccc(C(=O)OC)cc3)cc2)cc1	0	-1	0	30	x	2
COc1cccc(OC)c1C(=O)N1CCN(Cc2ccc3c(c2)OCO3)CC1	-4	0	1	20	22	4
COC(=O)c1ccc(NC(=S)NC2CCc3ccccc32)cc1 (configuration not stated)	17	1	0	22	-7	13
CCCCNC(=O)Nc1nnc(C(C)(C)C)s1	x	0	x	-8	-12	x
CCOc1ccc(S(=O)(=O)N(C)c2ccc(OCC(=O)Nc3nc4ccccc4s3)cc2)cc1	21	5	11	81*	-8	33
Fc1ccc(N2N=C(c3cccs3)CC2c2ccccc2)cc1 (configuration not stated)	7	2	-3	23	2	8
O=C(CNC(=O)Cc1ccc(Cl)cc1)NCc1ccco1	-3	-6	-1	-3	13	-5
CCC(C)(C)NC(=O)CN(CCc1cccc(C)c1)C(=O)c1csnn1	2	1	-7	4	28	-1
COc1ccc(CNC(=O)COC(=O)C2CCC(C(C)(C)C)CC2)cc1 (configuration not stated)	-4	5	0	90*	5	0
Cc1noc(C)c1COc1cccc(C(=O)OC(C)C(=O)Nc2ccc3c(c2)OCO3)c1 (configuration not stated)	-20	4	-8	45	5	59*
O=c1c(Cc2ccc(F)cc2)c(O)ccn1CCCn1ccnc1	15	2	2	7	-2	-7
Cc1cccc(Nc2nc3c(S(=O)(=O)c4ccccc4)nnn3c3ccccc23)c1	-3	2	-4	35	0	50*
Cc1ccoc1C(=O)NCCNc1ccc(Cl)cc1[N+](=O)[O-]	12	-2	5	22	-5	83*
